Calls of active or inactive are those of the source.

Data set [1] concerns HepG2. The data set can be described thus: Cytotoxicity against human HepG2 cells assessed as reduction in cell viability upto 10 uM after 48 hrs by MTT assay. The class given is toxicity, cell-based. To be noted: hepg2, 48 h. The gist of the method: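 HepG2 cells treated 48 h with compound at 0.1–10,000 nM; viability read by MTT versus untreated control cells. Mean ± SD of three experiments run in triplicate.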
Background: Tetrazolium dyes change colour on reduction, which living cells bring about.

Data set [2] is described as follows: Induction of LDL uptake in human HepG2 cells incubated for 2 hrs in presence of 1 nM PCSK9 by fluorescent plate reader analysis (reference value: 51.69 +/- 15.30 %). The class given is functional.
For data set [3], the target named is Proprotein convertase subtilisin/kexin type 9 (Homo sapiens) (UniProt Q8NBP7). The data set can be described thus: Inhibition of PCSK9 mediated epinephrine induced platelet aggregation in human platelet rich plasma assessed as prevention of AUC increase at 10 nM preincubated for 15 mins followed by PRP addition by light transmission aggregometry assay. The gist of the method:
(§1)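 PRP from healthy donors (n = 5), prepared by centrifuging whole blood 10 min at 100g at room temperature without brakes. Recombinant PCSK9 (5 μg/mL) preincubated with compound for 15 min at room temperature, then added to PRP for 2 min at 37 °C. Aggregation triggered by subthreshold epinephrine (0.16 μM) and followed by light transmission aggregometry. Lag time and area under the curve were scored.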

The target is the same in data set [4]. The data set can be described thus: Inhibition of PCSK9 mediated epinephrine induced platelet aggregation in human platelet rich plasma assessed as prevention of lag time reduction at 10 nM preincubated for 15 mins followed by PRP addition by light transmission aggregometry assay. The essentials:
as §1

A short description of data set [5]: Induction of LDLR expression in human HepG2 cells membrane in presence of 1 nM PCSK9 (reference value: 39.71 +/- 2.05%). The format is functional.
Data set [6] can be described thus: Metabolic stability in mouse liver microsomes assessed as clearance per mg protein at 5 uM preincubated for 10 mins followed by UDPGA addition and measured upto 60 mins by LC-MS/MS analysis. The format is ADME, Microsome. Conditions: time < 70 min, read-out: CLH. The essentials:
(§2)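 Compound at 5 μM final, in duplicate, from a 1 mM DMSO solution. Pre-incubated 10 min at 37 °C with human or mouse liver microsomes (0.5 mg/mL) in 50 mM potassium phosphate pH 7.4 with 3 mM MgCl2. The reaction was started with an NADPH-regenerating mix plus UDPGA. Samples taken at 0–60 min were quenched in ACN and analysed by LC–MS/MS. A no-cofactor control was included; 7-ethoxycoumarin and 7-hydroxycoumarin served as references.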

A short description of data set [7]: Metabolic stability in human liver microsomes assessed as clearance per mg protein at 5 uM preincubated for 10 mins followed by UDPGA addition and measured upto 60 mins by LC-MS/MS analysis. The class given is ADME, Microsome. Conditions: time < 70 min, read-out: CLH. The gist of the method:
as §2
In general terms: Microsomes from liver hold many membrane-bound enzymes, among them those of drug oxidation.

Data set [8] is described as follows: Induction of LDL uptake in human HepG2 cells incubated for 2 hrs in presence of 10 nM PCSK9 by fluorescent plate reader analysis (reference value: 51.69 +/- 15.30 %). The format is functional.
Data set [9] can be described thus: Induction of LDLR expression in human HepG2 cells membrane in presence of 10 nM PCSK9 (reference value: 39.71 +/- 2.05%). The class given is functional.

Proprotein convertase subtilisin/kexin type 9 (Homo sapiens), sequence (Q8NBP7 31-152 limits assumed): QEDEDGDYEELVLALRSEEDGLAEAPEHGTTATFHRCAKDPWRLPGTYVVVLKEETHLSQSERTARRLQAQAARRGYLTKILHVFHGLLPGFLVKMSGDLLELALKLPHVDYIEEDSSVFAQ
Proprotein convertase subtilisin/kexin type 9 (Homo sapiens), sequence (Q8NBP7 153-692 limits assumed): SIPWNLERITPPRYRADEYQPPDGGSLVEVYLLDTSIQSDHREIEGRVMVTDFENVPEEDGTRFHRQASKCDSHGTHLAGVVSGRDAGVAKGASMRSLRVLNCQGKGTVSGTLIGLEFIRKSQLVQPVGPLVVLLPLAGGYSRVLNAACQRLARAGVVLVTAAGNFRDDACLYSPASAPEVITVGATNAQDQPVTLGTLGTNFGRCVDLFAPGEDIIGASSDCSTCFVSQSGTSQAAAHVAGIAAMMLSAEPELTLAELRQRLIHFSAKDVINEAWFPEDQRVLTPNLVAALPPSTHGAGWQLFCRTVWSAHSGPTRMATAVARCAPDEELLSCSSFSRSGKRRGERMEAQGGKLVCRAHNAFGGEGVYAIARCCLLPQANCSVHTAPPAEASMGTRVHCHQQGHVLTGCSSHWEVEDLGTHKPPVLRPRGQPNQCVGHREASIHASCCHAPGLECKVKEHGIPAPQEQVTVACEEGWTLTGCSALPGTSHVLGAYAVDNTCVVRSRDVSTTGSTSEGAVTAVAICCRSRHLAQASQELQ

For `CNCCCCCn1c(-c2ncc(-c3ccc4ccccc4c3)n2CCCC(C)(C)C)cnc1I`, the Activity entry in data set [1] is given as “Non-Toxic”; in data set [2], 103.47%; in data set [5] it was 101.1%. Further, the inhibition entry in [3] and in [4] was “Active” throughout.

For the compound `O=c1ccc2ccc(O)cc2o1` [UMBELLIFERONE], the figures for the microsomal CLint at 5 µM in data set [6] and in data set [7] were 533 µL/min/mg and 390 µL/min/mg, respectively.

Consider `CCOc1ccc2ccc(=O)oc2c1` [ETHOXYCOUMARIN], for which the microsomal CLint at 5 µM in data set [6] stood at 291 µL/min/mg; in data set [7], 46.1 µL/min/mg.

`C#Cc1ncc(-c2ncc(-c3ccc4ccccc4c3)n2CCCC(C)(C)C)n1CCCCCNC`: the Activity entry in data set [1] was “Non-Toxic”; in data set [8], 81.87%; in [9] it was 91.1%.

The record behind these values is ChEMBL document CHEMBL5338811, “Computational Design, Synthesis, and Biological Evaluation of Diimidazole Analogues Endowed with Dual PCSK9/HMG-CoAR-Inhibiting Activity” (J Med Chem, 2023).
